Activity calls are given as the source filed them.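 How the source made its calls: active means compounds whose mean IC50 across repeat dose response tests falls below a set limit; inactive means the rest.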
System: AML12 mouse hepatocytes, BODIPY lipid droplet imaging
Experiment: hepatocyte lipid droplet accumulation inhibitors, dose response, imaging, AML12 mouse hepatocytes, high-content (AID 463191)
Conditions: cells loaded with 100 µM oleic acid
Summary of the method: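 Test system: AML12 mouse hepatocyte cell line, lipid droplet imaging. Compound: Seven-point series from 32 to 0.5 µM, 0.32% DMSO. Incubation: cells grown about 20 h at 37 °C, then overnight compound exposure.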

Row | Compound | IC50
1 | CCOc1ccc(CCNC(=O)Nc2ccccc2C)cc1OCC | 2030 nM
2 | CCCCCCn1c(SCC(=O)Nc2cc(C)on2)nc2ccccc2c1=O | 750 nM
3 | COc1ccc(CNC(=O)CN2C(=O)NC(C)(c3cccc4ccccc34)C2=O)cc1OC (centres undefined) | 2320 nM
4 | CCCCn1c(=O)[nH]c(=O)c2c1nc(-c1ccc(-c3ccccc3)cc1)n2C | 9970 nM (inactive)
5 | CCc1ccc(NC(=O)CNC(=O)[C@@H]2Cc3ccccc3CN2C(=O)OC(C)(C)C)cc1 | 5020 nM (inactive)
6 | COc1ccc(/C=C(\NC(=O)c2ccc(OCC(C)C)cc2)C(=O)OCc2ccco2)cc1 | 2710 nM
7 | CCOc1ccc(CCNC(=O)CSc2cc(=O)n(C)c3cc(Cl)ccc23)cc1OCC | 708 nM
8 | COc1ccc(CCNC(=O)[C@H](C)N2C(=O)N3CCc4c([nH]c5ccccc45)[C@@]3(C)C2=O)cc1OC | 1780 nM
9 | Cc1cc(N2CCOCC2)n2nc(C)c(-c3ccc(Cl)cc3)c2n1 | 1310 nM
10 | CC(C)Oc1ccc(C(=O)OC(C)C(=O)Nc2nc(-c3cccc([N+](=O)[O-])c3)cs2)cc1 (centres undefined) | 866 nM
11 | CCC(C)(C)NC(=O)C(c1ccc(OC)cc1)N(CC1CCCO1)C(=O)CCC(=O)Nc1cc(C)on1 (centres undefined) | 3440 nM
12 | CCOc1ccc(CCNC(=O)Cn2ncn3nc(-c4ccc(OC)cc4)cc3c2=O)cc1OCC | < 500 nM
13 | COc1ccccc1NS(=O)(=O)c1ccc(N/N=C/c2c(C)nn(-c3ccccc3)c2N2CCCC2)c([N+](=O)[O-])c1 | < 500 nM
14 | O=C(Nc1nc(-c2ccc(-c3ccccc3)cc2)cs1)C1CCCO1 (centres undefined) | 2230 nM
15 | CCNC(=S)N1CCc2cc(OC)c(OC)cc2C1COc1ccc(F)cc1 (centres undefined) | 2280 nM
16 | CC1Cc2cc(S(=O)(=O)NCCC(=O)N(C)Cc3ccccc3)ccc2N1C(=O)C1CC1 (centres undefined) | 7520 nM (inactive)
17 | Cc1cc(C(=O)OC(C)C(=O)Nc2nc(-c3ccccc3)cs2)c(C)o1 (centres undefined) | 758 nM
18 | CCOc1ccc(C(=O)OCC(=O)Nc2cc(C)on2)cc1OCC | 1800 nM
19 | CCc1ccc(NC(=O)CSc2nnc(C)c(=O)n2N)cc1 | 1480 nM
20 | CCOc1ccccc1Nc1nnc(SCC(=O)Nc2nc(-c3ccc(OC)cc3)cs2)s1 | 1020 nM
21 | CCOc1ccc(CCNC(=O)COC(=O)c2c(C)nn(-c3ccccc3)c2C)cc1OCC | < 500 nM
22 | CC(=O)Nc1ccc(-c2csc(NC(=O)Cc3cccc(F)c3)n2)cc1 | 1800 nM
23 | CCOc1ccc(CCNC(=O)c2cc3sccc3n2CC)cc1OCC | < 500 nM
24 | COc1ccc(CN(C)C(=O)CNC(=O)Cc2cccc3ccccc23)c(OC)c1OC | 4550 nM
25 | CCOc1ccccc1NC(=O)C1CCN(C(=O)NCc2ccccc2)CC1 | < 500 nM

Row | Compound | IC50
26 | CCOc1ncccc1C(=O)OC(C)C(=O)Nc1ccc(CC)cc1 (centres undefined) | 2640 nM
27 | CCOc1ccc(CCNC(=O)CN2C(=O)c3cccnc3Oc3ccc(C)cc32)cc1OCC | < 500 nM
28 | CCOc1ccc(CCNC(=O)COC(=O)/C=C/c2ccc(C)o2)cc1OCC | 7620 nM (inactive)
29 | CCOc1ccc(CCNC(=O)COC(=O)/C=C/c2ccc(OC)c(OC)c2)cc1OCC | 1500 nM
30 | O=C(NC1CCCc2c1cnn2-c1ccccc1F)c1ccccn1 (centres undefined) | > 32000 nM (inactive)
31 | Cc1cccc(NC(=O)[C@H](C)NC(=O)[C@@H]2Cc3ccccc3CN2C(=O)OC(C)(C)C)c1 | 1630 nM
32 | COc1ccc(CCNC(=O)CCOc2cc(C)ccc2C)cc1OC | 4550 nM
33 | CCOc1ccc(CCNC(=O)Cn2c(-c3nonc3N)nc3ccccc32)cc1OCC | 580 nM
34 | CC(C)(C)c1ccc(-c2csc(NNC3=NCCCCC3)n2)cc1 | 2090 nM
35 | CCC(C(=O)NCc1cccc(C)c1)n1nc(C)c2c(C)n(-c3ccccc3)nc2c1=O (centres undefined) | 6770 nM (inactive)
36 | CCOc1ccc(CCNC(=O)CN2CCN(Cc3ccc(F)cc3)C2=O)cc1OCC | 1830 nM
37 | COc1ccc(-c2csc(NC(=O)c3ccc(OCC(=O)N4CCOCC4)c(OC)c3)n2)cc1OC | 1900 nM
38 | CCc1nn2c(N3CCOCC3)cc(C)nc2c1-c1ccc(F)cc1 | < 500 nM
39 | CCOc1ccc2nc(-c3ccccc3)nc(SCC(=O)Nc3ncc(C)s3)c2c1 | < 500 nM
40 | CCOc1cc(CNC(=O)CCCn2c(=O)c3cccn3c3cccnc32)cc(OCC)c1OCC | 540 nM
41 | CCN(CC(=O)Nc1c(F)cccc1F)C(=O)CCCc1c[nH]c2ccccc12 | 1890 nM
42 | COc1cc(NC(=O)c2cccs2)c(OC)cc1NC(=O)CCC(=O)Nc1ccc(C)cc1 | 790 nM
43 | CCOc1ccc(CCNC(=O)c2cc(C)nc3ccccc23)cc1OCC | 6400 nM (inactive)
44 | CCOc1ccc(CCNC(=O)c2nnc(Cc3ccc(F)cc3)o2)cc1OCC | 1570 nM
45 | Cc1ccc(CNC(=O)c2ccc(N3CCC4(CC3)CC(c3ccccc3)=NO4)c(NC(=O)c3ccc(Br)cc3)c2)cc1 | < 500 nM
46 | CCOc1ccc(CCNC(=O)CS(=O)Cc2nc(-c3ccc(OC)c(OC)c3)oc2C)cc1OCC (centres undefined) | 7640 nM (inactive)
47 | CCCc1nc2ccccc2c(C(=O)OC(C)C(=O)NCc2ccc3c(c2)OCO3)c1CC (centres undefined) | 1970 nM
48 | COc1ccc(C(C(=O)NC(C)(C)C)N(CC2CCCO2)C(=O)CCC(=O)Nc2cc(C)on2)cc1 (centres undefined) | 4950 nM
49 | CCCN1C(=O)/C(=C\C=C2\N(CC)c3ccccc3C2(C)C)SC1=S | < 500 nM

From PubChem BioAssay AID463191 (Sanford-Burnham Center for Chemical Genomics, 2010)
